Results taken from ChEMBL document CHEMBL2040740, “Synthesis and antitumor activity of formononetin nitrogen mustard derivatives” (Eur J Med Chem, 2012).
Active and inactive are the calls of the source. No cut-off for these calls is given here.

Experiments:
DU-145 = assay: Cytotoxicity against human DU145 cells after 72 hrs by MTT assay; type: functional, cell-based; conditions: DU-145, 72 h
How it was run: (§1)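 Cells grown at 37 °C in 5% CO₂/95% air, in RPMI-1640 or DMEM with 10% neonatal bovine serum or 10% FBS. Exposed to a concentration series for 72 h, then MTT added for a further 4 h at 37 °C. Formazan dissolved in DMSO and absorbance read at 570 and 630 nm. Triplicate wells in three independent experiments; IC50 calculated by dose-effect analysis.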

SH-SY5Y = assay: Cytotoxicity against human SH-SY5Y cells after 72 hrs by MTT assay; type: functional, cell-based; how it was run: as §1
SGC-7901 = assay: Cytotoxicity against human SGC7901 cells after 72 hrs by MTT assay; type: functional, cell-based; conditions: SGC-7901, 72 h; how it was run: as §1
HCT-116 [1] = assay: Cytotoxicity against human HCT116 cells after 72 hrs by MTT assay; type: functional, cell-based; conditions: HCT-116, 72 h; how it was run: as §1
HeLa [2] = assay: Cytotoxicity against human HeLa cells after 72 hrs by MTT assay; type: functional, cell-based; how it was run: as §1
HeLa [3] = assay: Cell cycle arrest in human HeLa cells assessed as accumulation in G2/M phase after 48 hrs by flow cytometry; type: functional, cell-based
How it was run: (§2)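 Cells exposed to test agent for 48 h, then harvested, washed twice in PBS and fixed in 75% ice-cold ethanol at least overnight. DNA content of 10,000 events analysed by flow cytometry, giving percentage of cells in each cycle phase versus vehicle control.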

HeLa [4] = assay: Cell cycle arrest in human HeLa cells assessed as decrease in S phase cells at 3.75 to 15 uM after 48 hrs by flow cytometry; type: functional, cell-based; how it was run: as §2
HeLa [5] = assay: Induction of apoptosis in human HeLa cells assessed as early to mid apoptotic cells at 5 uM after 48 hrs by annexinV-FITC/PI staining-based flow cytometry (reference value: 2.93%); type: functional
How it was run: (§3)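 After 48 h treatment, cells washed twice in cold PBS and resuspended in binding buffer at 1 × 10⁵ cells/mL. Stained with Annexin V-FITC and propidium iodide in the dark for 15 min at room temperature, then analysed by flow cytometry. Lower-right quadrant scored as early-mid apoptotic, upper-right as late apoptotic/necrotic. Experiments performed three times.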

HeLa [6] = assay: Induction of apoptosis in human HeLa cells assessed as late apoptotic to necrotic at 5 uM after 48 hrs by annexinV-FITC/PI staining-based flow cytometry (reference value: 1.98%); type: functional; how it was run: as §3
HeLa [7] = assay: Induction of apoptosis in human HeLa cells assessed as early to mid apoptotic cells at 10 uM after 48 hrs by annexinV-FITC/PI staining-based flow cytometry (reference value: 2.93%); type: functional; how it was run: as §3
HeLa [8] = assay: Cell cycle arrest in human HeLa cells assessed as accumulation in G2/M phase at 15 uM after 48 hrs by flow cytometry relative to control; type: functional; how it was run: as §2
HCT-116 [9] = assay: Induction of apoptosis in human HCT116 cells assessed as late apoptotic to necrotic cells at 8 uM after 48 hrs by annexinV-FITC/PI staining-based flow cytometry (reference value: 0.43%); type: functional; how it was run: as §3
HCT-116 [10] = assay: Induction of apoptosis in human HCT116 cells assessed as late apoptotic to necrotic cells at 2 uM after 48 hrs by annexinV-FITC/PI staining-based flow cytometry (reference value: 0.43%); type: functional; how it was run: as §3
HCT-116 [11] = assay: Induction of apoptosis in human HCT116 cells assessed as early to mid apoptotic cells at 2 uM after 48 hrs by annexinV-FITC/PI staining-based flow cytometry (reference value: 1.62%); type: functional; how it was run: as §3
HCT-116 [12] = assay: Induction of apoptosis in human HCT116 cells assessed as early to mid apoptotic cells at 8 uM after 48 hrs by annexinV-FITC/PI staining-based flow cytometry (reference value: 1.62%); type: functional; how it was run: as §3
HCT-116 [13] = assay: Cell cycle arrest in human HCT116 cells assessed as accumulation in G2/M phase at 8 uM after 48 hrs by flow cytometry relative to control; type: functional; how it was run: as §2
HCT-116 [14] = assay: Cell cycle arrest in human HCT116 cells assessed as accumulation in G2/M phase after 48 hrs by flow cytometry; type: functional, cell-based; how it was run: as §2
HCT-116 [15] = assay: Cell cycle arrest in human HCT116 cells assessed as decrease in S phase cells at 2 to 8 uM after 48 hrs by flow cytometry; type: functional, cell-based; how it was run: as §2

COc1ccc(-c2coc3cc(OC4CCCCCC4)ccc3c2=O)cc1N(CCCl)CCCl
IC50 (DU-145): 10.1 µM | IC50 (SH-SY5Y): 2.08 µM | IC50 (SGC-7901): 14.3 µM | IC50 (HCT-116 [1]): 5.72 µM | IC50 (HeLa [2]): 8.85 µM

COc1ccc(-c2coc3cc(O)ccc3c2=O)cc1 [FORMONONETIN]
IC50 (DU-145): > 100 µM | IC50 (SH-SY5Y): > 100 µM | IC50 (SGC-7901): 2.17 µM | IC50 (HCT-116 [1]): 61 µM | IC50 (HeLa [2]): 8.51 µM

COc1ccc(-c2coc3cc(OC4CCCCC4)ccc3c2=O)cc1N(CCCl)CCCl
IC50 (DU-145): 11.2 µM | Activity (HeLa [3]): Dose-dependent effect | IC50 (SH-SY5Y): 4.44 µM | Activity (HeLa [4]): Active | Activity (HeLa [5]): 3.06% | IC50 (SGC-7901): 15.8 µM | Activity (HeLa [6]): 3.27% | IC50 (HCT-116 [1]): 6.54 µM | Activity (HeLa [7]): 8.83% | Activity (HeLa [8]): 21.33% | IC50 (HeLa [2]): 8.29 µM

COc1ccc(-c2coc3cc(OCc4ccc(C)cc4)ccc3c2=O)cc1N(CCCl)CCCl
IC50 (DU-145): 18.8 µM | IC50 (SH-SY5Y): 49.9 µM | IC50 (SGC-7901): 7.73 µM | IC50 (HCT-116 [1]): 9.41 µM | IC50 (HeLa [2]): 12.6 µM

CCCCOc1ccc2c(=O)c(-c3ccc(OC)c(N(CCCl)CCCl)c3)coc2c1
IC50 (DU-145): 8.28 µM | IC50 (SH-SY5Y): 16.3 µM | IC50 (SGC-7901): 11.8 µM | IC50 (HCT-116 [1]): 17.1 µM | IC50 (HeLa [2]): 11.8 µM

CCOc1ccc2c(=O)c(-c3ccc(OC)c(N(CCCl)CCCl)c3)coc2c1
IC50 (DU-145): 23.9 µM | IC50 (SH-SY5Y): 11.9 µM | IC50 (SGC-7901): 13 µM | IC50 (HCT-116 [1]): 8.47 µM | IC50 (HeLa [2]): 10.7 µM

C=C(C)COc1ccc2c(=O)c(-c3ccc(OC)c(N(CCCl)CCCl)c3)coc2c1
IC50 (DU-145): 15.6 µM | IC50 (SH-SY5Y): 10.8 µM | IC50 (SGC-7901): 15.4 µM | IC50 (HCT-116 [1]): 14.6 µM | IC50 (HeLa [2]): 18.3 µM

COc1ccc(-c2coc3cc(OCCC(C)C)ccc3c2=O)cc1N(CCCl)CCCl
IC50 (DU-145): 6.6 µM | IC50 (SH-SY5Y): 10.4 µM | IC50 (SGC-7901): 9.47 µM | IC50 (HCT-116 [1]): 7.67 µM | IC50 (HeLa [2]): 9.81 µM

COc1ccc(-c2coc3cc(OC4CCCC4)ccc3c2=O)cc1N(CCCl)CCCl
IC50 (DU-145): 11.1 µM | IC50 (SH-SY5Y): 5.13 µM | IC50 (SGC-7901): 15.2 µM | IC50 (HCT-116 [1]): 8.75 µM | IC50 (HeLa [2]): 19.3 µM

CCC(C)Oc1ccc2c(=O)c(-c3ccc(OC)c(N(CCCl)CCCl)c3)coc2c1 (stereo not drawn)
IC50 (DU-145): 28.8 µM | IC50 (SH-SY5Y): 3.58 µM | IC50 (SGC-7901): 47.5 µM | IC50 (HCT-116 [1]): 20.2 µM | IC50 (HeLa [2]): 18.9 µM

COc1ccc(-c2coc3cc(OCC=C(C)C)ccc3c2=O)cc1N(CCCl)CCCl
IC50 (DU-145): 12.2 µM | IC50 (SH-SY5Y): 5.25 µM | IC50 (SGC-7901): 19.8 µM | IC50 (HCT-116 [1]): 13.8 µM | IC50 (HeLa [2]): 18 µM

C=CCOc1ccc2c(=O)c(-c3ccc(OC)c(N(CCCl)CCCl)c3)coc2c1
IC50 (DU-145): 15.4 µM | IC50 (SH-SY5Y): 4.51 µM | IC50 (SGC-7901): 10.2 µM | IC50 (HCT-116 [1]): 7.54 µM | IC50 (HeLa [2]): 9.22 µM

CCCOc1ccc2c(=O)c(-c3ccc(OC)c(N(CCCl)CCCl)c3)coc2c1
IC50 (DU-145): 28.8 µM | IC50 (SH-SY5Y): 7.89 µM | IC50 (SGC-7901): > 100 µM | IC50 (HCT-116 [1]): 15.2 µM | IC50 (HeLa [2]): 12.8 µM

N[C@@H](Cc1ccc(N(CCCl)CCCl)cc1)C(=O)O [MELPHALAN]
IC50 (DU-145): 96.3 µM | IC50 (SH-SY5Y): 5.5 µM | IC50 (SGC-7901): 51 µM | IC50 (HCT-116 [1]): 20.9 µM | IC50 (HeLa [2]): 24 µM

COc1ccc(-c2coc3cc(OCc4ccccc4)ccc3c2=O)cc1N(CCCl)CCCl
IC50 (DU-145): 26.5 µM | IC50 (SH-SY5Y): 11.4 µM | IC50 (SGC-7901): 18.8 µM | IC50 (HCT-116 [1]): 4.97 µM | IC50 (HeLa [2]): 16.4 µM

COc1ccc(-c2coc3cc(OCCc4ccccc4)ccc3c2=O)cc1N(CCCl)CCCl
IC50 (DU-145): 7.57 µM | IC50 (SH-SY5Y): 3.84 µM | IC50 (SGC-7901): 11 µM | IC50 (HCT-116 [1]): 8.05 µM | IC50 (HeLa [2]): 17.8 µM

COc1ccc(-c2coc3cc(OC(C)C)ccc3c2=O)cc1N(CCCl)CCCl
IC50 (DU-145): 19.5 µM | IC50 (SH-SY5Y): 2.17 µM | Activity (HCT-116 [9]): 43.72% | IC50 (SGC-7901): 9.21 µM | Activity (HCT-116 [10]): 0.38% | Activity (HCT-116 [11]): 9.95% | Activity (HCT-116 [12]): 38.1% | IC50 (HCT-116 [1]): 3.8 µM | Activity (HCT-116 [13]): 24.84% | Activity (HCT-116 [14]): Dose-dependent effect | IC50 (HeLa [2]): 12.5 µM | Activity (HCT-116 [15]): Active

COc1ccc(-c2coc3cc(O)ccc3c2=O)cc1N(CCCl)CCCl
IC50 (DU-145): 22.6 µM | IC50 (SH-SY5Y): 2.7 µM | IC50 (SGC-7901): 8.2 µM | IC50 (HCT-116 [1]): 4.1 µM | IC50 (HeLa [2]): 56.3 µM
